ChEMBL document CHEMBL1681789, “New bichalcone analogs as NF-κB inhibitors and as cytotoxic agents inducing Fas/CD95-dependent apoptosis” (Bioorg Med Chem, 2011)
pIC50: −log10 of the molar value. The source made the active and inactive calls. The calls are words filed in the database; no cut-off is given here.

Tests used:
[1] = system: BV-2; experiment: Reduction in iNOS protein expression in LPS-stimulated mouse BV2 cells at 1 uM by Western blotting
[2] = system: BV-2; experiment: Inhibition of NADPH oxidase mediated-ROS production in mouse BV2 cells; type: cell-based
Procedure, shortened: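 Compounds were incubated with 50 µg microglial cell homogenate for 20 min at 37 °C in the dark. Superoxide production was started with 200 µM NADPH, and chemiluminescence was followed for 30 min; the AUC represents ROS production. DPI served as positive control.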

[3] = system: A549; experiment: Cytotoxicity against human A549 cells after 3 days; type: functional; details: A549, 72 h
Procedure, shortened: (§1)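 Seeded at 1500–7500 cells/well; compounds added from DMSO-diluted stock. After 3 days, attached cells were fixed with cold 50% TCA, stained with 0.4% sulforhodamine B and read at 562 nm. EC50 is the concentration reducing growth by 50%, averaged over at least three independent determinations. Cells were grown in RPMI-1640 with […], 0.25% bicarbonate and 10% FBS.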

[4] = Inhibition of Nitric oxide synthase activity in mouse BV2 cells assessed as LPS-induced NO production after 24 hrs by Griess reaction; type: cell-based; details: BV-2, 24 h
Procedure, shortened: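 Murine BV2 microglia were cultured in DMEM with 5% FBS and given 1–50 µM drug with 0.5 µg/mL LPS. Nitrite accumulated in the medium over 24 h was measured by Griess reagent. IC50 values are means ± SEM from 3–6 experiments on different days using different passages.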

[5] = system: DU-145; experiment: Cytotoxicity against human DU145 cells after 3 days; type: functional; details: DU-145, 72 h
Procedure, shortened: as §1

[6] = system: KB; experiment: Cytotoxicity against human KB cells after 3 days; type: functional; details: 72 h
Procedure, shortened: as §1

[7] = system: BV-2; experiment: Inhibition of NF-kappaB nuclear translocation in LPS-stimulated mouse BV2 cells at 1 uM by Western blotting; type: cell-based
[8] = system: HCT-8; experiment: Cytotoxicity against human HCT8 cells after 3 days; type: functional; details: HCT-8, 72 h
Procedure, shortened: as §1

[9] = system: KB; experiment: Cytotoxicity against human KB cells at 20 ug/ml after 3 days; type: functional, cell-based
[10] = system: HCT-8; experiment: Cytotoxicity against human HCT8 cells at 20 ug/ml after 3 days; type: functional, cell-based
[11] = system: A549; experiment: Cytotoxicity against human A549 cells at 20 ug/ml after 3 days; type: functional, cell-based
[12] = system: DU-145; experiment: Cytotoxicity against human DU145 cells at 20 ug/ml after 3 days; type: functional, cell-based
[13] = system: HT-29; experiment: Cytotoxicity against human HT-29 cells assessed as nuclear shrinkage and chromatin condensation at 50 uM for 48 hrs using DAPI staining by fluorescence microscopy relative to untreated cells; type: functional, cell-based
Procedure, shortened: (§2)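 HT-29 cells, kept in RPMI-1640 with FBS and penicillin/streptomycin, were treated for 24 or 48 h. They were fixed in 4% paraformaldehyde for 30 min and stained with 1 µg/mL DAPI for 30 min in the dark. Nuclear morphology was examined by fluorescence microscopy at ×200.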

[14] = system: HT-29; experiment: Induction of apoptosis in human HT-29 cells assessed as increased expression of t-Bid protein by Western blotting; type: functional, cell-based
Procedure, shortened: (§3)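 Total or cytosolic extracts (30 µg protein) from treated HT-29 cells were run on SDS-PAGE and transferred to PVDF. Blots were probed for 12 h with monoclonal antibodies to the named protein, followed by an HRP secondary, and detected by ECL.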

[15] = system: HT-29; experiment: Cytotoxicity against human HT-29 cells for 24 hrs by MTT assay; type: functional, cell-based
Procedure, shortened: (§4)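 HT-29 cells in 96-well plates were exposed to 0–50 µM for 24 h, or to 30 µM for 12–72 h. MTT was then added for 4 h at 37 °C in the dark, and formazan was dissolved in DMSO and read at 570 nm. Viability is expressed as % of untreated OD, run in triplicate, mean±SD.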

[16] = system: HT-29; experiment: Cytotoxicity against human HT-29 cells assessed as nuclear shrinkage and chromatin condensation at 30 uM for 24 hrs using DAPI staining by fluorescence microscopy relative to untreated cells; type: functional, cell-based
Procedure, shortened: as §2

[17] = system: HT-29; experiment: Induction of apoptosis in human HT-29 cells assessed as decreased expression of Bcl-2 protein by Western blotting; type: functional, cell-based
Procedure, shortened: as §3

[18] = system: HT-29; experiment: Cytotoxicity against human HT-29 cells assessed as nuclear shrinkage and chromatin condensation at 30 uM for 48 hrs using DAPI staining by fluorescence microscopy relative to untreated cells; type: functional, cell-based
Procedure, shortened: as §2

[19] = system: HT-29; experiment: Induction of apoptosis in human HT-29 cells assessed as decreased expression of pro-caspase-9 protein by Western blotting; type: functional, cell-based
Procedure, shortened: as §3

[20] = system: HT-29; experiment: Induction of apoptosis in human HT-29 cells assessed as increased expression of Fas/CD95 protein by Western blotting; type: functional, cell-based
Procedure, shortened: as §3

[21] = system: HT-29; experiment: Induction of apoptosis in human HT-29 cells assessed as DNA fragmentation at 30 uM using TUNEL staining by flow cytometry; type: functional, cell-based
Procedure, shortened: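 HT-29 cells in 6-well plates were treated with 30 µM for 24 and 48 h and harvested. They were labeled with TdT enzyme at 37 °C for 1 h, then FITC anti-digoxigenin conjugate at 37 °C for 30 min in the dark. TUNEL-positive cells were counted by flow cytometry, in triplicate.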

[22] = system: HT-29; experiment: Cytotoxicity against human HT-29 cells assessed as nuclear shrinkage and chromatin condensation at 50 uM for 24 hrs using DAPI staining by fluorescence microscopy relative to untreated cells; type: functional, cell-based
Procedure, shortened: as §2

[23] = system: HT-29; experiment: Induction of apoptosis in human HT-29 cells assessed as increased expression of caspase 3 protein by Western blotting; type: functional, cell-based
Procedure, shortened: as §3

[24] = system: HT-29; experiment: Induction of apoptosis in human HT-29 cells assessed as increased expression of cytosolic cytochrome C protein by Western blotting; type: functional, cell-based
Procedure, shortened: as §3

[25] = system: HT-29; experiment: Induction of apoptosis in human HT-29 cells assessed as decreased expression of pro-caspase-8 protein by Western blotting; type: functional, cell-based
Procedure, shortened: as §3

[26] = system: HT-29; experiment: Induction of apoptosis in human HT-29 cells at 30 uM for 24 hrs pretreated with caspase 8 inhibitor Z-IETD-FMK for 1 hr by MTT assay; type: functional, cell-based
Procedure, shortened: (§5)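 HT-29 cells were pretreated for 1 h with caspase-3, -8 or -9 inhibitor (dissolved in DMSO, diluted in medium), then given 30 µM for 24 h. Viability was read by MTT at 570 nm, in triplicate.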

[27] = system: HT-29; experiment: Induction of apoptosis in human HT-29 cells at 30 uM for 24 hrs pretreated with caspase 9 inhibitor Z-LEHD-FMK for 1 hr by MTT assay; type: functional, cell-based
Procedure, shortened: as §5

[28] = system: HT-29; experiment: Induction of apoptosis in human HT-29 cells assessed as caspase 8 activation at 30 uM for 24 hrs by MTT assay; type: functional, cell-based
[29] = system: HT-29; experiment: Induction of apoptosis in human HT-29 cells assessed as increased expression of FADD protein by Western blotting; type: functional, cell-based
Procedure, shortened: as §3

[30] = system: HT-29; experiment: Induction of apoptosis in human HT-29 cells assessed as increased expression of AIF protein by Western blotting; type: functional, cell-based
Procedure, shortened: as §3

[31] = system: HT-29; experiment: Induction of apoptosis in human HT-29 cells assessed as increased expression of Endo G protein by Western blotting; type: functional, cell-based
Procedure, shortened: as §3

[32] = system: HT-29; experiment: Induction of apoptosis in human HT-29 cells assessed as caspase 9 activation at 30 uM for 24 hrs by MTT assay; type: functional, cell-based
[33] = system: HT-29; experiment: Cytotoxicity against human HT-29 cells at 30 uM by MTT assay; type: functional, cell-based; details: TDE = time-dependent effect
Procedure, shortened: as §4

[34] = system: HT-29; experiment: Induction of apoptosis in human HT-29 cells assessed as increased expression of Apaf-1 protein by Western blotting; type: functional, cell-based
Procedure, shortened: as §3

[35] = system: HT-29; experiment: Induction of apoptosis in human HT-29 cells assessed as increased expression of Bax protein by Western blotting; type: functional, cell-based
Procedure, shortened: as §3

[36] = system: HT-29; experiment: Induction of apoptosis in human HT-29 cells assessed as caspase 3 activation at 30 uM for 24 hrs by MTT assay; type: functional, cell-based
[37] = system: HT-29; experiment: Induction of apoptosis in human HT-29 cells at 30 uM for 24 hrs pretreated with caspase 3 inhibitor […] for 1 hr by MTT assay; type: functional, cell-based
Procedure, shortened: as §5

For O=C(/C=C/c1cccnc1)c1ccc(N2CCN(Cc3cc(C(=O)/C=C/c4cccnc4)ccc3O)CC2)cc1, the inhibition [1] was “Active”, the inhibition [2] was “inactive” and the GI50 [3] was 1.47 µM. For the same molecule, the pIC50 [4] was 6.52, the GI50 [5] was 2.19 µM and the GI50 [6] was 1.66 µM. For the same molecule, the inhibition [7] was “Active” and the GI50 [8] was 1.4 µM.

CC(=O)O[C@H]1C(=O)[C@@]2(C)[C@H]([C@H](OC(=O)c3ccccc3)[C@]3(O)C[C@H](OC(=O)[C@H](O)[C@@H](NC(=O)c4ccccc4)c4ccccc4)C(C)=C1C3(C)C)[C@]1(OC(C)=O)CO[C@@H]1C[C@@H]2O [PACLITAXEL] gave a GI50 [3] of 0.0076 µM, a GI50 [5] of 0.00523 µM and a GI50 [6] of 0.00516 µM. The GI50 [8] was over 0.1 µM.

With COc1ccc(/C=C/C(=O)c2ccc(N3CCN(Cc4cc(C(=O)/C=C/c5ccc(OC)cc5)ccc4O)CC3)cc2)cc1 the inhibition [1] was “Active”, the Activity [9] was “inactive” and the inhibition [2] was “inactive”. The pIC50 [4] was 6.30, the Activity [10] was “inactive” and the inhibition [7] was “Active”. For the same molecule, the Activity [11] was “inactive” and the Activity [12] was “inactive”.

For CC(=O)c1ccc(N2CCN(Cc3cc(C(=O)/C=C/c4ccc[nH]4)ccc3O)CC2)cc1, the inhibition [2] was “inactive”, the GI50 [3] was 20.1 µM and the pIC50 [4] was 5.77. For the same molecule, the GI50 [5] was 17.9 µM, the GI50 [6] was 19 µM and the GI50 [8] was 24.7 µM.

For COc1cc(C(=O)/C=C/c2ccccn2)cc(CN2CCN(c3ccc(C(=O)/C=C/c4ccccn4)cc3)CC2)c1O, the inhibition [2] was “inactive”, the GI50 [3] was 1 µM and the pIC50 [4] was 5.80. For the same molecule, the GI50 [5] was 1.3 µM, the GI50 [6] was 3.98 µM and the GI50 [8] was 0.7 µM.

In the case of CC(=O)c1ccc(N2CCN(Cc3cc(C(=O)/C=C/c4cccn4C)ccc3O)CC2)cc1, the inhibition [2] was “inactive”, the GI50 [3] was 31.2 µM and the pIC50 [4] was 5.72. It also gave a GI50 [5] of over 45.1 µM, a GI50 [6] of 39.1 µM and a GI50 [8] of over 45.1 µM.

With COc1cc(C(=O)/C=C/c2cccnc2)cc(CN2CCN(c3ccc(C(C)=O)cc3)CC2)c1O the Activity [13] was “Active”, the Activity [14] was “Active” and the Activity [15] was “Dose-dependent effect”. The Activity [16] was “Active”, the inhibition [2] was “inactive” and the GI50 [3] was 9.77 µM. For the same molecule, the Activity [17] was “Active”, the Activity [18] was “Active” and the pIC50 [4] was 5.46. The Activity [19] was “Active”, the Activity [20] was “Active” and the Activity [21] was “Active”. The Activity [22] was “Active”, the Activity [23] was “Active” and the Activity [24] was “Active”. The Activity [25] was “Active”, the GI50 [5] was 9.98 µM and the Activity [26] was “inactive”. For the same molecule, the Activity [27] was “inactive”, the Activity [28] was “Active” and the GI50 [6] was 13.1 µM. The Activity [29] was “Active”, the Activity [30] was “Active” and the Activity [31] was “Active”. For the same molecule, the Activity [32] was “Active”, the Activity [33] was “tde” and the Activity [34] was “Active”. For the same molecule, the Activity [35] was “Active”, the GI50 [8] was 11.2 µM and the Activity [36] was “Active”. The Activity [37] was “inactive”.

With COc1cc(C(=O)/C=C/c2ccccc2)cc(CN2CCN(c3ccc(C(=O)/C=C/c4ccccc4)cc3)CC2)c1O the inhibition [2] was “inactive”, the GI50 [3] was over 35.8 µM and the pIC50 [4] was 5.68. For the same molecule, the GI50 [5] was over 35.8 µM, the GI50 [6] was over 35.8 µM and the GI50 [8] was 25.8 µM.

In the case of O=C(/C=C/c1ccccn1)c1ccc(N2CCN(Cc3cc(C(=O)/C=C/c4ccccn4)ccc3O)CC2)cc1, the inhibition [2] was “inactive”, the GI50 [3] was 1.08 µM and the pIC50 [4] was 5.85. It also gave a GI50 [5] of 1.25 µM, a GI50 [6] of 1.23 µM and a GI50 [8] of 1.26 µM.

For COc1ccc(/C=C/C(=O)c2ccc(N3CCN(Cc4cc(C(=O)/C=C/c5ccc(OC)cc5)cc(OC)c4O)CC3)cc2)cc1, the Activity [9] was “inactive”, the inhibition [2] was “inactive” and the pIC50 [4] was 5.46. For the same molecule, the Activity [10] was “inactive”, the Activity [11] was “inactive” and the Activity [12] was “inactive”.

For O=C(/C=C/c1cccs1)c1ccc(N2CCN(Cc3cc(C(=O)/C=C/c4cccs4)ccc3O)CC2)cc1, the inhibition [2] was “inactive”, the GI50 [3] was over 37 µM and the pIC50 [4] was 5.72. The GI50 [5] was 29.2 µM, the GI50 [6] was over 37 µM and the GI50 [8] was over 37 µM.
